Reference: ChEMBL document CHEMBL3108706, “Design, synthesis, and biological activity of novel dicoumarol glucagon-like peptide 1 conjugates” (J Med Chem, 2013)
Activity calls are given as the source filed them. The calls are words filed in the database; no cut-off is given here.

Experiments:
Rattus norvegicus [1] = experiment: Anticoagulant activity in Sprague-Dawley rat assessed as prothombin time at 150 nmol/kg, iv administered for 6 days measured on day 7 by coagulometric analysis (reference value: 13.5 +/- 0.32 secs); format: functional
Rattus norvegicus [2] = experiment: Antidiabetic activity in Sprague-Dawley rat assessed as reduction of plasma glucose level at 25 nmol/kg, ip administered 0.5 hrs prior to glucose challenge by OGTT (reference value: 13.32 +/- 1.84 mM); format: functional
[3] = Tmax in Sprague-Dawley rat at 15 nmol/kg, sc by LC-MS/MS analysis; format: ADME, organism-based; conditions: in vivo
[4] = Mean residence time in Sprague-Dawley rat at 15 nmol/kg, sc by LC-MS/MS analysis; format: ADME, organism-based; conditions: in vivo
Rattus norvegicus [5] = experiment: Antidiabetic activity in Sprague-Dawley rat assessed as reduction of plasma glucose level at 25 nmol/kg, ip administered 0.5 hrs prior to glucose challenge measured at 15 to 60 mins by OGTT; format: functional, organism-based
Rattus norvegicus [6] = experiment: Antidiabetic activity in Sprague-Dawley rat assessed as increase of plasma insulin level at 25 nmol/kg, ip administered 0.5 hrs prior to glucose challenge measured for 120 mins by ELISA; format: functional, organism-based
Method in brief: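 SD rats (200−250 g, n = 6/group) were fasted 12 h and given compound ip (25 nmol/kg) or saline 0.5 h before oral glucose (10 g/kg). Tail-vein blood glucose was read with a meter at −30, 0, 15, 30, 45, 60, 90, 120 and 180 min. Insulin was measured by rat insulin ELISA. Mean ± SD.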

Rattus norvegicus [7] = experiment: AUC (0 to infinity) in Sprague-Dawley rat at 15 nmol/kg, sc by LC-MS/MS analysis; format: ADME, organism-based, Plasma; design: dose 15 nmol/kg, route subcutaneous, time infinity; conditions: in vivo
Rattus norvegicus [8] = experiment: Anticoagulant activity in Sprague-Dawley rat assessed as thombin time at 150 nmol/kg, iv administered for 6 days measured on day 7 by coagulometric analysis (reference value: 19.38 +/- 0.72 secs); format: functional
Mus musculus [9] = experiment: Hypoglycemic activity in C57BL/6J-m+/+Leprdb (db/db) mouse assessed as reduction of plasma glucose level at 25 nmol/kg, ip administered 0.5 hrs prior to glucose challenge measured at 21.5 to 24 hrs by IPGTT; format: functional, organism-based
Mus musculus [10] = experiment: Hypoglycemic activity in C57BL/6J-m+/+Leprdb (db/db) mouse assessed as reduction of plasma glucose level at 25 nmol/kg, ip administered 0.5 hrs prior to glucose challenge measured up to 17 hrs by IPGTT (reference value: >30 mM); format: functional
Rattus norvegicus [11] = experiment: Anticoagulant activity in Sprague-Dawley rat assessed as activated […] time at 25 nmol/kg, iv administered for 6 days measured on day 7 by coagulometric analysis (reference value: 26.5 +/- 0.81 secs); format: functional
albumin = albumin (Homo sapiens, UniProt P02768); experiment: Binding affinity to human serum albumin at 100 ug/mL after 3 hrs relative to control; format: ADME; conditions: read-out: PB (converted)
Method in brief: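 Peptide at 100 μg/mL in PBS (50 μL) was incubated with HSA-conjugated Sepharose resin for 3 h at 25 °C, then centrifuged (1000 rpm, 10 min). Unbound peptide in the supernatant was quantified by micro BCA assay. Nonspecific adsorption was corrected with NHS-inactivated, albumin-free resin.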

Mus musculus [12] = experiment: Hypoglycemic activity in C57BL/6J-m+/+Leprdb (db/db) mouse assessed as reduction of plasma glucose level at 25 nmol/kg, ip administered 0.5 hrs prior to glucose challenge measured after 18 to 21 hrs by IPGTT (reference value: >30 mM); format: functional
Rattus norvegicus [13] = experiment: Anticoagulant activity in Sprague-Dawley rat assessed as prothombin time at 25 nmol/kg, iv administered for 6 days measured on day 7 by coagulometric analysis (reference value: 13.5 +/- 0.32 secs); format: functional
Mus musculus [14] = experiment: Hypoglycemic activity in C57BL/6J-m+/+Leprdb (db/db) mouse assessed as reduction of plasma glucose level at 25 nmol/kg, ip administered 0.5 hrs prior to glucose challenge measured at 21.5 hrs by IPGTT (reference value: >30 mM); format: functional
Mus musculus [15] = experiment: Hypoglycemic activity in C57BL/6J-m+/+Leprdb (db/db) mouse assessed as time required to reduce plasma glucose level below 8.35 mM at 150 nmol/kg, ip administered for 0.5 hrs; format: functional
Method in brief: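 Non-fasted male db/db mice (7 weeks, free access to food and water) got a single ip injection (25 or 150 nmol/kg) or saline. Glucose AUC0−48h and the time for glucose to return below 8.35 mM were derived. Mean ± SD, n = 6.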

[16] = Half life in Sprague-Dawley rat plasma at 1000 ng/mL by LC-MS/MS analysis; format: ADME, cell-free
Rattus norvegicus [17] = experiment: Anticoagulant activity in Sprague-Dawley rat assessed as thombin time at 25 nmol/kg, iv administered for 6 days measured on day 7 by coagulometric analysis (reference value: 19.38 +/- 0.72 secs); format: functional
[18] = Cmax in Sprague-Dawley rat at 15 nmol/kg, sc by LC-MS/MS analysis; format: ADME, organism-based; design: dose 15 nmol/kg, route subcutaneous; conditions: in vivo
Mus musculus [19] = experiment: Hypoglycemic activity in C57BL/6J-m+/+Leprdb (db/db) mouse assessed as time required to reduce plasma glucose level below 8.35 mM at 25 nmol/kg, ip administered for 0.5 hrs; format: functional
Method in brief: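 Non-fasted male db/db mice (7 weeks, free access to food and water) got a single ip injection (25 or 150 nmol/kg) or saline. Mean ± SD, n = 6.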

Rattus norvegicus [20] = experiment: Anticoagulant activity in Sprague-Dawley rat assessed as activated […] time at 150 nmol/kg, iv administered for 6 days measured on day 7 by coagulometric analysis (reference value: 26.5 +/- 0.81 secs); format: functional
Rattus norvegicus [21] = experiment: Antidiabetic activity in Sprague-Dawley rat assessed as increase of plasma insulin level at 25 nmol/kg, ip administered 0.5 hrs prior to glucose challenge measured at 45 mins by ELISA; format: functional
[22] = Elimination half life in Sprague-Dawley rat at 15 nmol/kg, sc by LC-MS/MS analysis; format: ADME, organism-based; conditions: in vivo, read-out: beta t1/2 (converted)
[23] = target: Glucagon-like peptide 1 receptor (Homo sapiens, UniProt P43220); experiment: Activation of human GLP-1 receptor overexpressed in HEK293 cells assessed as cAMP accumulation after 20 mins by HTRF assay; format: functional, cell-based
Rattus norvegicus [24] = experiment: Antidiabetic activity in Sprague-Dawley rat assessed as increase of plasma insulin level at 25 nmol/kg, ip administered 0.5 hrs prior to glucose challenge measured at 15 mins by ELISA; format: functional

albumin, sequence (P02768 whole entry): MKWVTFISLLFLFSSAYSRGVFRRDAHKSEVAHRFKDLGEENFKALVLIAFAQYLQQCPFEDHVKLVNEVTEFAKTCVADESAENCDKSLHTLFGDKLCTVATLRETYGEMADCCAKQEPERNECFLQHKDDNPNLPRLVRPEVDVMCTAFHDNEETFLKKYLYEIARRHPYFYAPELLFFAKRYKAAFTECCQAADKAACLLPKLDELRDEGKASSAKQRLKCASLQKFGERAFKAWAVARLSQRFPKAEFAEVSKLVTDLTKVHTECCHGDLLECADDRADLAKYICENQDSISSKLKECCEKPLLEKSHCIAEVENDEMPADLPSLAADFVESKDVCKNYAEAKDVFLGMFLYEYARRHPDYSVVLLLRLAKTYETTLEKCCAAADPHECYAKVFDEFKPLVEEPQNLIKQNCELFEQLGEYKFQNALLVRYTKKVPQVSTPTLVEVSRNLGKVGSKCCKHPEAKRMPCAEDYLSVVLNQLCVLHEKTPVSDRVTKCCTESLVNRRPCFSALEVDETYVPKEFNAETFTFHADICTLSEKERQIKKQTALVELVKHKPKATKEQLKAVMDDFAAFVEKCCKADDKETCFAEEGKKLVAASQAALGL
Glucagon-like peptide 1 receptor, sequence (P43220 whole entry): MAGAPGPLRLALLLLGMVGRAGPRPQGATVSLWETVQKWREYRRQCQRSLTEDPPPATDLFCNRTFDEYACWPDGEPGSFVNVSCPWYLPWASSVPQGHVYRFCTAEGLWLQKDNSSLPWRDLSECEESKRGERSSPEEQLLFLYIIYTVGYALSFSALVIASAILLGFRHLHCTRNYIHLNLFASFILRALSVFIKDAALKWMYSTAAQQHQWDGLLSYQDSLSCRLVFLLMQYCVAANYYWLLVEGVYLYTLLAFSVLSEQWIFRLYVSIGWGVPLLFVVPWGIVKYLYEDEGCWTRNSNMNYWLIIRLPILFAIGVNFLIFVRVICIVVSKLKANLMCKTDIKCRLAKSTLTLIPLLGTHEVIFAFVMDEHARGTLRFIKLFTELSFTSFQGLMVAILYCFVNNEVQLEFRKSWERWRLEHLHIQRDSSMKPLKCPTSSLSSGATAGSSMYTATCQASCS

Structure (SMILES) | Activity (Rattus norvegicus [2]) [mM] | Tmax [3] [h] | MRT [4] [h] | Activity (Rattus norvegicus [5]) | Activity (Rattus norvegicus [6]) | AUC (Rattus norvegicus [7]) [ng·h/mL] | fraction unbound at 3 h, 100 ug/mL (albumin) | half-life at 1000 ng/mL [16] [h] | Cmax [18] [ng/mL] | Time (Mus musculus [19]) [h] | Activity (Rattus norvegicus [21]) [pM] | half-life [22] [h] | EC50 [23] [nM] | Activity (Rattus norvegicus [24]) [pM] | also measured
CC[C@H](C)[C@H](NC(=O)[C@H](Cc1ccccc1)NC(=O)[C@H](CCC(=O)O)NC(=O)[C@H](CCCCN)NC(=O)[C@H](C)NC(=O)[C@H](C)NC(=O)[C@H](CCC(N)=O)NC(=O)CNC(=O)[C@H](CCC(=O)O)NC(=O)[C@H](CC(C)C)NC(=O)[C@H](Cc1ccc(O)cc1)NC(=O)[C@H](CO)NC(=O)[C@H](CO)NC(=O)[C@@H](NC(=O)[C@H](CC(=O)O)NC(=O)[C@H](CO)NC(=O)[C@@H](NC(=O)[C@H](Cc1ccccc1)NC(=O)[C@@H](NC(=O)CNC(=O)[C@H](CCC(=O)O)NC(=O)CNC(=O)[C@@H](N)Cc1cnc[nH]1)[C@@H](C)O)[C@@H](C)O)C(C)C)C(=O)N[C@@H](C)C(=O)N[C@@H](Cc1c[nH]c2ccccc12)C(=O)N[C@@H](CC(C)C)C(=O)N[C@H](C(=O)N[C@@H](CCCCN)C(=O)NCC(=O)N[C@@H](CCCNC(=N)N)C(=O)N[C@@H](CSC1CC(=O)N(CCCCCCCCCCCC(=O)Nc2ccc(C(c3c(O)c4ccccc4oc3=O)c3c(O)c4ccccc4oc3=O)cc2)C1=O)C(N)=O)C(C)C (some centres undefined) | 7.8 | 1.3 | 29.8 | Active | Active | 36800 | 0.06 | 55.8 | 907 | 22.5 | 524.26 | 18.8 | 0.0242 | 1052.22 | PT (Rattus norvegicus [1]): 13.53 s; TT (Rattus norvegicus [8]): 19.8 s; Activity (Mus musculus [9]): Active; Activity (Mus musculus [10]): <12 mM; APTT (Rattus norvegicus [11]): 26.76 s; Activity (Mus musculus [12]): <16 mM; PT (Rattus norvegicus [13]): 13.39 s; Activity (Mus musculus [14]): 16.25 mM; Time (Mus musculus [15]): 30.4 h; TT (Rattus norvegicus [17]): 19.4 s; APTT (Rattus norvegicus [20]): 26.48 s
CCCCCCCCCCCCCCCC(=O)N[C@@H](CCC(=O)NCCCC[C@H](NC(=O)[C@H](C)NC(=O)[C@H](C)NC(=O)[C@H](CCC(N)=O)NC(=O)CNC(=O)[C@H](CCC(=O)O)NC(=O)[C@H](CC(C)C)NC(=O)[C@H](Cc1ccc(O)cc1)NC(=O)[C@H](CO)NC(=O)[C@H](CO)NC(=O)[C@@H](NC(=O)[C@H](CC(=O)O)NC(=O)[C@H](CO)NC(=O)[C@@H](NC(=O)[C@H](Cc1ccccc1)NC(=O)[C@@H](NC(=O)CNC(=O)[C@H](CCC(=O)O)NC(=O)[C@H](C)NC(=O)[C@@H](N)Cc1cnc[nH]1)[C@@H](C)O)[C@@H](C)O)C(C)C)C(=O)N[C@@H](CCC(=O)O)C(=O)N[C@@H](Cc1ccccc1)C(=O)N[C@H](C(=O)N[C@@H](C)C(=O)N[C@@H](Cc1c[nH]c2ccccc12)C(=O)N[C@@H](CC(C)C)C(=O)N[C@H](C(=O)N[C@@H](CCCNC(=N)N)C(=O)NCC(=O)N[C@@H](CCCNC(=N)N)C(=O)NCC(=O)O)C(C)C)[C@@H](C)CC)C(=O)O [LIRAGLUTIDE] | 8.3 | 1.51 | 18.3 | Active | Active | 18100 | 0.087 | 17.1 | 902 | 19 | 425.34 | 12.5 | – | 992.08 | –
CC[C@H](C)[C@H](NC(=O)[C@H](Cc1ccccc1)NC(=O)[C@H](CCC(=O)O)NC(=O)[C@H](CCCCN)NC(=O)[C@H](C)NC(=O)[C@H](C)NC(=O)[C@H](CCC(N)=O)NC(=O)CNC(=O)[C@H](CCC(=O)O)NC(=O)[C@H](CC(C)C)NC(=O)[C@H](Cc1ccc(O)cc1)NC(=O)[C@H](CO)NC(=O)[C@H](CSC1CC(=O)N(CCCCCC(=O)Nc2ccc(C(c3c(O)c4ccccc4oc3=O)c3c(O)c4ccccc4oc3=O)cc2)C1=O)NC(=O)[C@@H](NC(=O)[C@H](CC(=O)O)NC(=O)[C@H](CO)NC(=O)[C@@H](NC(=O)[C@H](Cc1ccccc1)NC(=O)[C@@H](NC(=O)CNC(=O)[C@H](CCC(=O)O)NC(=O)CNC(=O)[C@@H](N)Cc1cnc[nH]1)[C@@H](C)O)[C@@H](C)O)C(C)C)C(=O)N[C@@H](C)C(=O)N[C@@H](Cc1c[nH]c2ccccc12)C(=O)N[C@@H](CC(C)C)C(=O)N[C@H](C(=O)N[C@@H](CCCCN)C(=O)NCC(=O)N[C@@H](CCCNC(=N)N)C(N)=O)C(C)C (some centres undefined) | – | – | – | – | – | – | 0.162 | 20.7 | – | – | – | – | 0.0336 | – | –
CC[C@H](C)[C@H](NC(=O)[C@H](Cc1ccccc1)NC(=O)[C@H](CCC(=O)O)NC(=O)[C@H](CCCCN)NC(=O)[C@H](C)NC(=O)[C@H](C)NC(=O)[C@H](CCC(N)=O)NC(=O)CNC(=O)[C@H](CCC(=O)O)NC(=O)[C@H](CC(C)C)NC(=O)[C@H](Cc1ccc(O)cc1)NC(=O)[C@H](CO)NC(=O)[C@H](CO)NC(=O)[C@@H](NC(=O)[C@H](CC(=O)O)NC(=O)[C@H](CO)NC(=O)[C@@H](NC(=O)[C@H](Cc1ccccc1)NC(=O)[C@@H](NC(=O)CNC(=O)[C@H](CCC(=O)O)NC(=O)CNC(=O)[C@@H](N)Cc1cnc[nH]1)[C@@H](C)O)[C@@H](C)O)C(C)C)C(=O)N[C@@H](C)C(=O)N[C@@H](Cc1c[nH]c2ccccc12)C(=O)N[C@@H](CC(C)C)C(=O)N[C@H](C(=O)N[C@@H](CCCCN)C(=O)NCC(=O)N[C@@H](CCCNC(=N)N)C(=O)N[C@@H](CSC1CC(=O)N(CCC(=O)Nc2ccc(C(c3c(O)c4ccccc4oc3=O)c3c(O)c4ccccc4oc3=O)cc2)C1=O)C(N)=O)C(C)C (some centres undefined) | – | – | – | – | – | – | 0.332 | 9.7 | – | – | – | – | 0.003 | – | –
